Test results: PMC12519076 (RSC Advances, 2025)
Like-named read-outs stand apart in the source and are kept apart here.

What was measured:
[1] = following intraperitoneal administration; cited from earlier work
[2] = type: in vivo, mice; conditions: for Detection in the brain: oral administration; for Detection in plasma: mice sacrificed 12 h after food intake
Summary of the method: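 Male C57BL/6 mice, 7 weeks old, fed a high-fat diet with 1% w/w orange peel extract for 6 weeks, with 0.65% carnitine in drinking water. Tissues were homogenized under liquid nitrogen. Tissues, plasma (cardiac puncture, EDTA) and urine were extracted in methanol with 0.1% DMSO; taxifolin was the internal standard. Separation on a C30 column with a formic acid water/acetonitrile gradient; positive ESI, SRM. Values expressed as tissue–peel ratio.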

[3] = type: in vivo, mice; conditions: by number of metabolites identified
Summary of the method: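 Male C57BL/6 mice, from 7 weeks old, given high-fat chow containing 1% w/w orange peel extract for 6 weeks, with 0.65% carnitine in water. Methanol/0.1% DMSO extracts were run by UHPLC on a C30 column at 40 °C, 0.1% formic acid water/acetonitrile gradient 2–100% B, 0.2 mL min−1, with Q-Exactive Orbitrap detection. Metabolites were assigned to parent PMFs by key-ion patterns.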

acetylcholinesterase = conditions: cortex and hippocampus; cited from earlier work
[4] = test system: spatial learning impairments induced by Aβ1-42; conditions: oral administration for four weeks; cited from earlier work

SMILES | Detection in the brain [2] | Detection in the liver [2] | Detection in the kidney [2] | Detection in plasma [2] | Detection in the testes ([2]; testes) | other results
COc1cc(-c2cc(=O)c3c(OC)c(OC)c(OC)c(OC)c3o2)ccc1O [4′-demethylnobiletin] |  |  |  |  |  | Detection in the brain [1]: detected in the brain
COc1ccc(-c2cc(=O)c3c(OC)c(OC)c(OC)c(OC)c3o2)cc1 [PMF 6, tangeretin] | found | detected | detected | detected | not detected | 
COc1ccc(-c2cc(=O)c3c(OC)c(OC)c(OC)c(OC)c3o2)cc1OC [PMF 3, nobiletin] | found | detected | detected | detected | not detected | Extent of metabolism among the 11 PMFs [3]: most extensively metabolized; Acetylcholinesterase activity (acetylcholinesterase): enhanced; Effect on spatial learning impairments induced by Aβ1-42, Morris water maze test [4]: prevent spatial learning impairments; Urine–peel ratio relative to other non-hydroxylated PMFs ([2]; urine): approximately two times higher
COc1ccc(-c2oc3c(OC)c(OC)c(OC)c(OC)c3c(=O)c2OC)cc1OC [PMF 5, 3,5,6,7,8,3′,4′-heptamethoxyflavone] | found | detected |  | detected | not detected | 
COc1ccc(-c2oc3c(OC)c(OC)cc(O)c3c(=O)c2OC)cc1OC [PMF 9, 5-hydroxy-3,7,8,3′,4′-pentamethoxyflavone] | not detected | detected |  |  |  | 
COc1ccc(-c2oc3c(OC)c(OC)c(OC)c(O)c3c(=O)c2OC)cc1OC [PMF 11, 5-hydroxy-3,6,7,8,3′,4′-hexamethoxyflavone] | not detected | not detected |  |  |  | 

Now from value to compound, other results behind:

Detection in the brain [2] | Detection in the liver [2] | Detection in the kidney [2] | Detection in plasma [2] | Detection in the testes ([2]; testes) | SMILES | other results
found | detected |  |  |  | COc1ccc(-c2cc(=O)c3c(OC)c(OC)c(OC)cc3o2)cc1OC [PMF 10, sinensetin] | 
found |  |  | detected | detected | COc1ccc(-c2cc(=O)c3cc(OC)c(OC)c(OC)c3o2)cc1OC [PMF 1, 6,7,8,3′,4′-pentamethoxyflavone] | 
not detected | detected | detected |  | detected | COc1ccc(-c2cc(=O)c3c(O)c(OC)c(OC)c(OC)c3o2)cc1OC [PMF 8, 5-hydroxy-6,7,8,3′,4′-pentamethoxyflavone] | Extent of metabolism among the 11 PMFs [3]: most extensively metabolized; Feces-peel ratio relative to that of PMF 11 ([2]; feces): twice as high; Testes-to-peel ratio relative to the detected major PMFs 1 and 4 ([2]; testes): 10 to 14 times
